We go through 3 molecules from PMC6977340 (Clinical Pharmacology and Therapeutics, 2019).

Converted amounts (≈) assume the structure as drawn.

Data set [1] deals with Aβ37. Conditions: cited from earlier work.
Data set [2] relates to Aβ42. The note with it: cited from earlier work.
The subject of data set [3] is Aβ38. The note with it: cited from earlier work.
Data set [4] relates to CSF Aβ40. Conditions: multiple-ascending doses over 28 days, healthy subjects ref 32; cited from earlier work.
The test system of data set [5] is CSF Aβ37. As to the kind of experiment: PK/PD indirect-response model, CSF Aβ37. It counts as in vivo, human. The essentials:
(§1)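 Population PK/PD fit in NONMEM (FOCE with interaction) for healthy adults. Inputs: serial CSF via lumbar catheter, 2 h predose to 36 h after one fasted oral 150 or 300 mg dose; single lumbar punctures at baseline and day 14 in 40–360 mg q.d. cohorts. Fixed two-compartment PK gave individual plasma concentrations. Indirect-response model: sigmoid inhibition (Aβ40/42) or stimulation (Aβ37/38) of production, with kout turnover. Fixed placebo-drift terms.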

Data set [6] in a line: Safety/tolerability, B7991002 multiple-ascending dose study. The note with it: doses up to 360 mg q.d. for up to 14 days, healthy young and elderly subjects. It counts as in vivo, human. The essentials: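 Healthy subjects aged 18–55 and elderly subjects aged 65–85 took oral doses once daily for 14 days, with about 10 per cohort and placebo control. Dosing was fasted on days 1, 7 and 14, otherwise >1 h from breakfast. Investigators recorded adverse events with severity and causality, plus laboratory tests, physical examinations, ECG monitoring and vital signs.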

Data set [7] can be described thus: Plasma and CSF pharmacokinetics, B7991002 multiple dose. It counts as in vivo, human. Conditions: for PF-06648671 concentration in CSF, mean: day 14, nonelderly.
Data set [8] relates to plasma Aβ. The experiment in a line: Plasma Aβ levels after single doses. It counts as in vivo, human. Conditions: following single doses.
Data set [9] can be described thus: Plasma pharmacokinetics, B7991001 single-ascending dose incl. food effect. The note with it: 120 mg fed vs fasted. It counts as in vivo, human.
Data set [10] deals with Aβ42, Aβ40, Aβ37 and Aβ38. The note with it: cited from earlier work.
The test system of data set [11] is CSF Aβ38. As to the kind of experiment: PK/PD indirect-response model, CSF Aβ38. It counts as in vivo, human. An outline of the steps: as §1
In data set [12] the test system is Aβ42 within the brain and CSF. Conditions: acute oral administration ref 36; cited from earlier work.
Data set [13] deals with CSF Aβ40. As to the kind of experiment: PK/PD indirect-response model, CSF Aβ40. It counts as in vivo, human. An outline of the steps:
as §1

For data set [14], the system named is CSF Aβ42. The experiment in a line: PK/PD indirect-response model, CSF Aβ42. It counts as in vivo, human. The essentials: as §1
Data set [15] deals with Notch. The note with it: cell-based assays ref 36; cited from earlier work.
Where [16] appears, read: multiple-ascending doses over 28 days, healthy subjects ref 32.
[17] abbreviates: single dosing, healthy subjects ref 33.

Regarding `CNc1nc(Nc2ccc(-n3cnc(C)n3)c(OC)c2)nc2c1CC[C@H]2c1ccc(F)cc1` [BMS‐932481], the “Increase in CSF Aβ37” value in [1] (setting [16]) is on record as “up to 545%”. In [1] (setting [17]), the “Increase in Aβ37” value is “up to 12 fold”. Further, the “Decrease in CSF Aβ42” value in data set [2] (setting [16]) is listed as “up to 77%”. Further, the “Decrease in Aβ42” value in data set [2] (setting [17]) is recorded as “up to 50%”. Also, the “Increase in CSF Aβ38” value in [3] (setting [16]) was at most 69%. Besides, the “Increase in Aβ38” value in data set [3] (setting [17]) is on record as at most 2 fold. In addition, the “Decrease in CSF Aβ40” value in [4] is recorded as at most 74%.
Take `COc1nc(/C=C/c2nc3n(n2)CCC[C@H]3c2ccccc2C(F)(F)F)ccc1-n1cnc(C)c1` [E2212]: the “Decrease in Aβ42 AUC0–24 hours values” in data set [2] (single-ascending doses ref 35) is “up to 44.1%”.
For the molecule `Cc1cn(-c2ccc3n(c2=O)CCN([C@@H](C)[C@@H]2CC[C@H](c4cc(F)c(Cl)cc4C(F)(F)F)O2)C3=O)cn1` [PF-06648671, 2‐[(1S)‐1‐{(2S,5R)‐5‐[4‐chloro‐5‐fluoro‐2‐(trifluoromethyl)phenyl]tetrahydrofuran‐2‐yl}ethyl]‐7‐(4‐methyl‐1H‐imidazol‐1‐yl)‐3,4‐dihydro‐2H‐pyrido[1,2‐a]pyrazine‐1,6‐dione], the EC50 came to 1.28 µg/mL (≈ 2.38 µM) in data set [5] (Homo sapiens, read-out: EC50, plasma concentration at half Emax, Aβ37) and 1.77 µg/mL (≈ 3.28 µM) in data set [11] (Homo sapiens, read-out: EC50, plasma concentration at half Emax, Aβ38). The “Emax, maximum response achievable, Aβ37” value in data set [5] (PK/PD model estimate) was 5.63. Also, the “k out, first-order turnover constant of Aβ37” value in data set [5] (PK/PD model estimate) was 0.0964 h⁻¹. Besides, in data set [5] (steady state, within simulated dose ranges), the “Predicted increase in CSF Aβ37” value is at most 500%. For the same molecule, the Safety profile result in data set [6] was “good safety profile”. The “PF-06648671 concentration in CSF, mean” value in [7] (40 mg q.d., CV 81%) came to 3.49 ng/mL; in data set [7] (360 mg q.d., CV 31%), 27.85 ng/mL. Also, the CSF penetration result in data set [7] (CSF:plasma ratio at day 14 about equal to unbound fraction) is reported as “excellent CSF penetration”. The “Rebound effect of plasma Aβ levels over baseline” value in data set [8] is reported as “no rebound effect of plasma Aβ levels over baseline was observed”. In addition, in [9], the “Delay of median Tmax with food” value was found to be 3 h. Further, in data set [10], the “Effect on Aβ species in cell-based assays” value was “reduced Aβ42 and Aβ40, with concomitant increases in Aβ37 and Aβ38”. The “k out, first-order turnover constant of Aβ38” value in [11] (PK/PD model estimate) was 0.144 h⁻¹. Also, the “Emax, maximum response achievable, Aβ38” value in [11] (PK/PD model estimate, large uncertainty) was 0.869. The “Effect on Aβ42 in animals” value in data set [12] was “reduced Aβ42 within the brain and CSF”. Also, the IC50 in data set [13] (Homo sapiens, read-out: IC50, plasma concentration at half Imax, Aβ40) is 1.23 µg/mL (≈ 2.28 µM); in data set [14] (Homo sapiens, read-out: IC50, plasma concentration at half Imax, Aβ42), 0.421 µg/mL (≈ 0.781 µM). Besides, the “Imax, maximum inhibition achievable, Aβ40” value in data set [13] (PK/PD model estimate) is on record as 0.725. Further, the “k out, first-order turnover constant of Aβ40” value in data set [13] (PK/PD model estimate) is 0.0835 h⁻¹. Moreover, the “Dose predicted to achieve an average 50% reduction in CSF Aβ40” value in data set [13] (steady state, PK/PD model) is 250 mg q.d. Also, the “Predicted reduction in CSF Aβ42 levels” value in [14] (75 mg) is 50%; in data set [14] (300 mg), 65%. For the same molecule, the “Imax, maximum inhibition achievable, Aβ42” value in data set [14] (PK/PD model estimate) is on record as 0.744. In data set [14] (PK/PD model estimate), the “k out, first-order turnover constant of Aβ42” value is 0.121 h⁻¹. Also, in data set [14] (steady state, PK/PD model), the “Dose predicted to achieve an average 50% reduction in CSF Aβ42” value was 75 mg q.d. Further, the “Effect on cleavage of Notch or other substrates” value in data set [15] is “without inhibiting the cleavage of Notch or other substrates”.
